What all share (assay type): functional
The subject of assay [1] is Fusarium verticillioides. The assay is described as follows: Antifungal activity against Fusarium moniliforme at 20 ug after 48 hrs by cup diffusion method. The settings on record: read-out: IZ. The method, boiled down: (§1)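 Cup diffusion on 9 cm plates seeded with 1 × 10⁶ cfu of fungi, with spores adjusted to at least 1 × 10⁶ cfu/ml in potato dextrose broth. Compound in DMF was placed in 5 mm agar cups and left 1 h to diffuse. Plates were incubated at 28 °C for 48 h and the inhibition zone read in mm. DMF was the negative control.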

The test system of assay [2] is Fusarium oxysporum. Briefly: Antifungal activity against Fusarium oxysporum at 20 ug after 48 hrs by cup diffusion method. The settings on record: read-out: IZ. The method, boiled down: as §1
For assay [3], the system named is Aspergillus flavus. The assay is described as follows: Antifungal activity against Aspergillus flavus after 48 hrs by cup diffusion method.
Assay [4] concerns Aspergillus niger. The assay is described as follows: Antifungal activity against Aspergillus niger after 48 hrs by cup diffusion method.
The test system of assay [5] is Fusarium verticillioides. The assay is described as follows: Antifungal activity against Fusarium moniliforme after 48 hrs by cup diffusion method.
Assay [6] relates to Fusarium oxysporum. The assay is described as follows: Antifungal activity against Fusarium oxysporum after 48 hrs by cup diffusion method.
The subject of assay [7] is Klebsiella pneumoniae. The assay is described as follows: Antibacterial activity against Klebsiella pneumoniae […] at 20 ug after 24 hrs by cup diffusion method. The settings on record: read-out: IZ. In outline: (§2)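 Agar cup diffusion. Plates of sterile medium in 9 cm dishes were seeded with 1 × 10⁵ cfu of bacteria, with the suspension adjusted to at least 1 × 10⁵ cfu/ml in nutrient broth. Compound in DMF was placed in 5 mm cups and pre-diffused for 1 h. Plates were incubated at 37 °C for 24 h and the inhibition zone measured in mm. DMF served as negative control.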

In assay [8] the test system is Escherichia coli. The assay is described as follows: Antibacterial activity against Escherichia coli MTCC 443 at 20 ug after 24 hrs by cup diffusion method. The settings on record: MTCC 443, 24 h, read-out: IZ. The method, boiled down:
as §2

The test system of assay [9] is Pseudomonas aeruginosa. The assay is described as follows: Antibacterial activity against Pseudomonas aeruginosa MTCC 1688 at 20 ug after 24 hrs by cup diffusion method. The settings on record: MTCC 1688, 24 h, read-out: IZ. In outline:
as §2

Assay [10] has as its system Staphylococcus aureus. Briefly: Antibacterial activity against Staphylococcus aureus MTCC 737 at 20 ug after 24 hrs by cup diffusion method. The settings on record: MTCC 737, 24 h, read-out: IZ. In outline:
as §2

For assay [11], the system named is Escherichia coli. The assay is described as follows: Antibacterial activity against Escherichia coli MTCC 443 after 24 hrs by cup diffusion method. The settings on record: MTCC 443, 24 h.
The subject of assay [12] is Klebsiella pneumoniae. The assay is described as follows: Antibacterial activity against Klebsiella pneumoniae […] after 24 hrs by cup diffusion method.
The subject of assay [13] is Pseudomonas aeruginosa. The assay is described as follows: Antibacterial activity against Pseudomonas aeruginosa MTCC 1688 after 24 hrs by cup diffusion method. The settings on record: MTCC 1688, 24 h.
Assay [14] concerns Staphylococcus aureus. Briefly: Antibacterial activity against Staphylococcus aureus MTCC 737 after 24 hrs by cup diffusion method. The settings on record: MTCC 737, 24 h.
Assay [15] has as its system Aspergillus flavus. Briefly: Antifungal activity against Aspergillus flavus at 20 ug after 48 hrs by cup diffusion method. The settings on record: read-out: IZ. In outline: as §1
Assay [16] concerns Aspergillus niger. Briefly: Antifungal activity against Aspergillus niger at 20 ug after 48 hrs by cup diffusion method. The settings on record: read-out: IZ. In outline:
as §1

Converted amounts (≈) assume the structure as drawn.

Broadly, the MIC is the smallest concentration in the dilution series that meets the test's criterion for growth inhibition. High values mean a less susceptible organism, low ones a more susceptible organism.

On to `Cc1ccc(C2=NOC(CO)CC2)cc1C` (stereo not drawn), for which the zone of inhibition at 20 µg/disc is 14.7 mm in assay [1]; 19.8 mm in assay [2]; 17.7 mm in assay [7]; 13.7 mm in assay [8]; 12.8 mm in assay [9]; 14.8 mm in [10]. The results for the zone of inhibition at 20 µg/disc in assay [15] and in assay [16] were 8.66 mm and 10.7 mm, respectively. The MIC in assay [3] is 35 µg/mL (≈ 160 µM); in assay [4], 30 µg/mL (≈ 137 µM); in assay [5], 35 µg/mL (≈ 160 µM); in assay [6], 25 µg/mL (≈ 114 µM); in assay [11], 25 µg/mL (≈ 114 µM); in assay [12], 20 µg/mL (≈ 91.2 µM). In addition, the MIC in assay [13] turned out to be 25 µg/mL (≈ 114 µM); in assay [14] it was 15 µg/mL (≈ 68.4 µM).
Regarding `Cc1ccc(C2=NOC(C#N)CC2)cc1` (stereo not drawn), the zone of inhibition at 20 µg/disc came to 10.5 mm in [1]; 13.7 mm in [2]; 16.7 mm in assay [7]; 11.5 mm in assay [8]; 12.7 mm in assay [9]; 23.5 mm in assay [10]. For the same compound, the zone of inhibition at 20 µg/disc in assay [15] came to 7.5 mm; in assay [16], 6.83 mm. The MIC turned out to be 35 µg/mL (≈ 175 µM) in assay [3]; 40 µg/mL (≈ 200 µM) in [4]; 30 µg/mL (≈ 150 µM) in assay [5]; 25 µg/mL (≈ 125 µM) in [6]; 25 µg/mL (≈ 125 µM) in assay [11]; 20 µg/mL (≈ 99.9 µM) in [12]. Besides, the MIC is 20 µg/mL (≈ 99.9 µM) in [13] and 15 µg/mL (≈ 74.9 µM) in assay [14].
Take `CCOC(=O)C1CCC(c2ccc(OC)c(OC)c2)=NO1` (stereo not drawn): the zone of inhibition at 20 µg/disc was found to be 11.7 mm in [1]; 16.7 mm in assay [2]; 20.7 mm in [7]; 14.7 mm in assay [8]; 25.7 mm in [9]; 16.5 mm in assay [10]. Moreover, the zone of inhibition at 20 µg/disc is 9.66 mm in [15] and 8 mm in [16]. The MIC amounted to 35 µg/mL (≈ 119 µM) in assay [3]; 35 µg/mL (≈ 119 µM) in [4]; 30 µg/mL (≈ 102 µM) in [5]; 35 µg/mL (≈ 119 µM) in assay [6]; 30 µg/mL (≈ 102 µM) in assay [11]; 20 µg/mL (≈ 68.2 µM) in assay [12]. Moreover, the MIC in assay [13] and in assay [14] was 15 µg/mL (≈ 51.1 µM) each time.

The values are drawn from ChEMBL document CHEMBL1152843, “Synthesis of new series of 5,6-dihydro-4H-1,2-oxazines via hetero Diels-Alder reaction and evaluation of antimicrobial activity” (2009).
